Entries after “also recorded” stand apart in the source; their conditions may differ.
How the values were obtained:
CYP2D6 [1] = target: T1, CYP2D6 (Homo sapiens, UniProt P10635); details: ref Simcyp; cited from earlier work
[2] = logP by shaking octanol/water, HPLC quantification; format: physicochemical
In short: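 Shake-flask method: octanol-saturated water holding test compound (~26 mg/mL) was shaken with an equal volume of water-saturated octanol for 1 hour at 23°C. Compound quantified by HPLC in each separated phase.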

[3] = Plasma protein binding in fresh human plasma by ultrafiltration; format: in vitro ADME
In short: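 Fresh human plasma spiked with test compound at 5, 10 and 75 μg/mL and incubated 0.5 hours at 37°C. Ultrafiltration followed by LC-MS/MS of both the ultrafiltrate and the originally spiked plasma.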

CYP3A4/5 [4] = assay: Direct inhibition; format: in vitro ADME; details: human, pooled human liver microsomes, probe midazolam (1'-hydroxylation)
CYP2D6 [5] = target: T1, CYP2D6; assay: Direct inhibition; format: in vitro ADME
CYP2B6 = target: T2, CYP2B6 (Homo sapiens, UniProt P20813); format: in vitro ADME; details: pooled human liver microsomes, probe efavirenz (8-hydroxylation)
T2 sequence (P20813 1-491): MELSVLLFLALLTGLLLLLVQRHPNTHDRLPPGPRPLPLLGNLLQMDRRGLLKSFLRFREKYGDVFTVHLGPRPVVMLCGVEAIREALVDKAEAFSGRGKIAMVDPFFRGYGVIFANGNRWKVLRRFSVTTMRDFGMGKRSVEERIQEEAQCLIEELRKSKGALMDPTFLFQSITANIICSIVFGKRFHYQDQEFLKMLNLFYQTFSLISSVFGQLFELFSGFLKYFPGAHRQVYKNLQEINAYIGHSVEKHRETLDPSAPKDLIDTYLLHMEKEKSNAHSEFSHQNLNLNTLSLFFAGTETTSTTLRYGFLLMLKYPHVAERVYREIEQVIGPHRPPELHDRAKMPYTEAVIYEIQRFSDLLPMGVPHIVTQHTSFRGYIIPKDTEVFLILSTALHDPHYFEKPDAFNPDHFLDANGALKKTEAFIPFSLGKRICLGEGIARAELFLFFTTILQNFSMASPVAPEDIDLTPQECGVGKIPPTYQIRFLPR

CYP3A4/5 [6] = format: in vitro ADME; details: human, pooled human liver microsomes, probe midazolam (1'-hydroxylation)
CYP3A4 mRNA = assay: Induction in primary cultures of cryopreserved human hepatocytes; format: cell-based; details: 1 μM, once daily for 3 days, 3 donors
In short: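 Primary cultures of cryopreserved human hepatocytes, 3 white donors as independent evaluations. Dosed once daily for 3 days with test compound (1, 2.5, 10 μM), vehicle, 25 μM flumazenil (negative control) or 20 μM rifampicin (positive control). Cells lysed and total RNA harvested; CYP3A4 mRNA quantified by RT-PCR.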

human hepatocytes = assay: Cell integrity of hepatocyte cultures; format: cell-based; details: for Lactate dehydrogenase release: 3 days
In short: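 Cryopreserved primary human hepatocytes from 3 white donors, dosed once daily for 3 days with test compound (1, 2.5, 10 μM), vehicle, 25 μM flumazenil (negative control) or 20 μM rifampicin (positive control). Cell integrity judged by lactate dehydrogenase release into the culture medium and by microscopic review of morphology and confluency.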

[7] = Clinical pharmacokinetics, phase I study in patients with solid tumors; format: in vivo; details: human, plasma, iv
CYP2D6 [8] = target: T1, CYP2D6; assay: In vitro time-dependent inhibition of CYP2D6; format: in vitro ADME; details: in vitro data
[9] = patients; cited from earlier work
CYP3A4 = details: ref Simcyp; cited from earlier work
CYP3A = details: cited from earlier work

T1 sequence (P10635 whole entry): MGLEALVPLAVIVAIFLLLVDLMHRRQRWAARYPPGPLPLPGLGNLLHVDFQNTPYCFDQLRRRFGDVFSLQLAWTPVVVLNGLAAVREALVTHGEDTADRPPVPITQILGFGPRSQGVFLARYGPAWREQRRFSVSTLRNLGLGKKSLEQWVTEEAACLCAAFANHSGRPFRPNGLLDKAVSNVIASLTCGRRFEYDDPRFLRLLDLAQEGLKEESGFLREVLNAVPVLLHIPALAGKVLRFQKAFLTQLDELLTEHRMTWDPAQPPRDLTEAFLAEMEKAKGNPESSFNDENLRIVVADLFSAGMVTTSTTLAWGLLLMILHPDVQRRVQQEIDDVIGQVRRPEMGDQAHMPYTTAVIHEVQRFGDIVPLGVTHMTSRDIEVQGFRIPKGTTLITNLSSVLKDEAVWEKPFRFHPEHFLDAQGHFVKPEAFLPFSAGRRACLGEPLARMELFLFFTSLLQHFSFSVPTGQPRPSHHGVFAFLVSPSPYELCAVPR

Q: With `COc1ccc2c(c1)[C@]13CCCC[C@@H]1[C@H](C2)N(C)CC3` [Dextromethorphan] as the molecule, how does the “fmCYP (fraction of substrate metabolized by CYP)” value (CYP2D6 [1]) read?
A: The value was 0.72.

Q: With `Cn1c(COP(=O)(NCCBr)NCCBr)cnc1[N+](=O)[O-]` [Evofosfamide, [1‐methyl‐2‐nitro‐1H‐imidazole‐5‐yl] methyl N, N’‐bis [2‐bromoethyl] diamidophosphate] as the molecule, how does the logP at 1 hour [2] read?
A: Its logP at 1 hour is 0.92.

Q: What about the fraction unbound at 0.5 h [3] of the same molecule?
A: The fraction unbound at 0.5 h was 0.455.

Q: And the Ki at 5 min (CYP3A4/5 [4])?
A: The Ki at 5 min was 141 µM.

Q: And the Ki (CYP2D6 [5])?
A: Its Ki is 85.3 µM.

Q: And the KI (inactivation) (CYP2B6)?
A: Its KI (inactivation) is 3200 µM.

Q: And the kinact (CYP2B6)?
A: The kinact was 0.000533 s⁻¹.

Q: What about the KI (inactivation) (CYP3A4/5 [6]) of the same molecule?
A: Its KI (inactivation) is 370 µM.

Q: What about the kinact (CYP3A4/5 [6]) of the same molecule?
A: Its kinact is 0.000417 s⁻¹.

Q: What about the “Effect on CYP3A4 mRNA” value (CYP3A4 mRNA) of the same molecule?
A: Its value is “no increase; also recorded: No induction”.

Q: What about the “Microscopic evaluation of toxicity” value (human hepatocytes; 1 μM, day 3, some signs of toxicity in third preparation) of the same molecule?
A: The value was “no signs of toxicity in two of the three donor cells”.

Q: And the Lactate dehydrogenase release (human hepatocytes; 10 μM, versus control incubations)?
A: Its Lactate dehydrogenase release is “higher”.

Q: And the Lactate dehydrogenase release (human hepatocytes; 1 and 2.5 μM)?
A: The Lactate dehydrogenase release was “comparable to control incubations”.

Q: And the “Microscopic evaluation of toxicity” value (human hepatocytes; 2.5 and 10 μM)?
A: The value was “Toxicity was observed in all donor cells”.

Q: And the Vd [7]?
A: The Vd was 0.43 L/kg.

Q: What about the clearance [7] of the same molecule?
A: Its clearance is 1060 mL/min.

Q: What about the “Time-dependent inhibition of CYP2D6” value (CYP2D6 [8]) of the same molecule?
A: The value was “not time‐dependent”.

Q: And the Elimination half-life [9]?
A: Its Elimination half-life is 48.6 min.

Q: With `Cc1ncc2n1-c1ccc(Cl)cc1C(c1ccccc1F)=NC2` [Midazolam] as the molecule, how does the “fmCYP (fraction of substrate metabolized by CYP)” value (CYP3A4) read?
A: The value was 0.96.

Q: What about the “Fraction escaping gut metabolism in the absence of inhibitor (fG)” value (CYP3A) of the same molecule?
A: Its value is 0.57.

Source: PMC6310869 (CPT: Pharmacometrics & Systems Pharmacology, 2018)
